# Results from ChEMBL document CHEMBL3414514, “Synthesis and pharmacological evaluation of novel bisindole derivatives bearing oximes moiety: identification of novel proapoptotic agents” (Eur J Med Chem, 2015).
# pIC50: −log10 of the molar value.
# Tested on: not listed separately
# Experiment: Cytotoxicity against human SKOV3 cells after 2 days by MTT assay
# Assay type: functional, cell-based
# Conditions: SK-OV-3, 48 h
# Outline: (§1)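 Cells grown in medium with 10% heat-inactivated FBS at 37 C under 5% CO2. Compounds dissolved in medium with 1% DMSO; controls received 1% DMSO. After 2 days, MTT (10 mg/mL) added for 4 h, formazan dissolved in DMSO and absorbance read at 570/630 nm. Survival taken relative to negative control; IC50 by Bliss method (n = 5), at least three independent experiments.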
row,SMILES,pIC50
1,Cc1cccc2c1N=C(c1c[nH]c3c(C)cccc13)/C2=N/OCc1cccc(F)c1,4.76
2,Cc1cccc2c1/C(=N\O)C(c1c[nH]c3cccc(C)c13)=N2,4.57
3,N#Cc1cccc2c1/C(=N\O)C(c1c[nH]c3cccc(C#N)c13)=N2,4.51
4,O/N=C1/C(c2c[nH]c3ccc(OCc4ccccc4)cc23)=Nc2ccc(OCc3ccccc3)cc21,4.75
5,Cc1ccc(CO/N=C2/C(c3c[nH]c4ccccc34)=Nc3ccccc32)cc1,4.49
6,COC(=O)c1ccc2c(c1)/C(=N\O)C(c1c[nH]c3ccc(C(=O)OC)cc13)=N2,4.81
7,FC(F)(F)c1ccc(CO/N=C2/C(c3c[nH]c4ccc(Br)cc34)=Nc3ccc(Br)cc32)cc1,4.99
8,c1ccc(CO/N=C2/C(c3c[nH]c4ccccc34)=Nc3ccccc32)cc1,4.77

# Tested on: HUVEC
# Experiment: Cytotoxicity against human HUVEC cells after 2 days by MTT assay
# Assay type: cell-based
# Conditions: 48 h
# Outline: as §1
row,SMILES,pIC50
1,Cc1cccc2c1N=C(c1c[nH]c3c(C)cccc13)/C2=N/OCc1cccc(F)c1,< 4.00
2,Cc1cccc2c1/C(=N\O)C(c1c[nH]c3cccc(C)c13)=N2,< 4.00
3,N#Cc1cccc2c1/C(=N\O)C(c1c[nH]c3cccc(C#N)c13)=N2,< 4.00
4,O/N=C1/C(c2c[nH]c3ccc(OCc4ccccc4)cc23)=Nc2ccc(OCc3ccccc3)cc21,< 4.00
5,Cc1ccc(CO/N=C2/C(c3c[nH]c4ccccc34)=Nc3ccccc32)cc1,< 4.00
6,COC(=O)c1ccc2c(c1)/C(=N\O)C(c1c[nH]c3ccc(C(=O)OC)cc13)=N2,< 4.00
7,FC(F)(F)c1ccc(CO/N=C2/C(c3c[nH]c4ccc(Br)cc34)=Nc3ccc(Br)cc32)cc1,< 4.00
8,c1ccc(CO/N=C2/C(c3c[nH]c4ccccc34)=Nc3ccccc32)cc1,< 4.00

# Tested on: HepG2
# Experiment: Cytotoxicity against human HepG2 cells after 2 days by MTT assay
# Assay type: functional, cell-based
# Conditions: HepG2, 48 h
# Outline: as §1
row,SMILES,pIC50
1,Cc1cccc2c1N=C(c1c[nH]c3c(C)cccc13)/C2=N/OCc1cccc(F)c1,4.47
2,Cc1cccc2c1/C(=N\O)C(c1c[nH]c3cccc(C)c13)=N2,4.67
3,N#Cc1cccc2c1/C(=N\O)C(c1c[nH]c3cccc(C#N)c13)=N2,4.39
4,O/N=C1/C(c2c[nH]c3ccc(OCc4ccccc4)cc23)=Nc2ccc(OCc3ccccc3)cc21,4.72
5,Cc1ccc(CO/N=C2/C(c3c[nH]c4ccccc34)=Nc3ccccc32)cc1,4.72
6,COC(=O)c1ccc2c(c1)/C(=N\O)C(c1c[nH]c3ccc(C(=O)OC)cc13)=N2,4.82
7,FC(F)(F)c1ccc(CO/N=C2/C(c3c[nH]c4ccc(Br)cc34)=Nc3ccc(Br)cc32)cc1,4.96
8,c1ccc(CO/N=C2/C(c3c[nH]c4ccccc34)=Nc3ccccc32)cc1,4.71

# Tested on: not listed separately
# Experiment: Cytotoxicity against human T24 cells after 2 days by MTT assay
# Assay type: functional, cell-based
# Conditions: T-24, 48 h
# Outline: as §1
row,SMILES,pIC50
1,Cc1cccc2c1N=C(c1c[nH]c3c(C)cccc13)/C2=N/OCc1cccc(F)c1,4.67
2,Cc1cccc2c1/C(=N\O)C(c1c[nH]c3cccc(C)c13)=N2,4.82
3,N#Cc1cccc2c1/C(=N\O)C(c1c[nH]c3cccc(C#N)c13)=N2,4.71
4,O/N=C1/C(c2c[nH]c3ccc(OCc4ccccc4)cc23)=Nc2ccc(OCc3ccccc3)cc21,4.93
5,Cc1ccc(CO/N=C2/C(c3c[nH]c4ccccc34)=Nc3ccccc32)cc1,4.63
6,COC(=O)c1ccc2c(c1)/C(=N\O)C(c1c[nH]c3ccc(C(=O)OC)cc13)=N2,4.94
7,FC(F)(F)c1ccc(CO/N=C2/C(c3c[nH]c4ccc(Br)cc34)=Nc3ccc(Br)cc32)cc1,5.01
8,c1ccc(CO/N=C2/C(c3c[nH]c4ccccc34)=Nc3ccccc32)cc1,4.92

# Tested on: NCI-H460
# Experiment: Cytotoxicity against human NCI-H460 cells after 2 days by MTT assay
# Assay type: functional, cell-based
# Conditions: NCI-H460, 48 h
# Outline: as §1
row,SMILES,pIC50
1,Cc1cccc2c1N=C(c1c[nH]c3c(C)cccc13)/C2=N/OCc1cccc(F)c1,4.78
2,Cc1cccc2c1/C(=N\O)C(c1c[nH]c3cccc(C)c13)=N2,4.62
3,N#Cc1cccc2c1/C(=N\O)C(c1c[nH]c3cccc(C#N)c13)=N2,4.73
4,O/N=C1/C(c2c[nH]c3ccc(OCc4ccccc4)cc23)=Nc2ccc(OCc3ccccc3)cc21,4.78
5,Cc1ccc(CO/N=C2/C(c3c[nH]c4ccccc34)=Nc3ccccc32)cc1,4.53
6,COC(=O)c1ccc2c(c1)/C(=N\O)C(c1c[nH]c3ccc(C(=O)OC)cc13)=N2,4.86
7,FC(F)(F)c1ccc(CO/N=C2/C(c3c[nH]c4ccc(Br)cc34)=Nc3ccc(Br)cc32)cc1,4.95
8,c1ccc(CO/N=C2/C(c3c[nH]c4ccccc34)=Nc3ccccc32)cc1,4.66

# Tested on: not listed separately
# Experiment: Cytotoxicity against human SPCA2 cells after 2 days by MTT assay
# Assay type: functional, cell-based
# Conditions: SPCA2, 48 h
# Outline: as §1
row,SMILES,pIC50
1,Cc1cccc2c1N=C(c1c[nH]c3c(C)cccc13)/C2=N/OCc1cccc(F)c1,4.69
2,Cc1cccc2c1/C(=N\O)C(c1c[nH]c3cccc(C)c13)=N2,4.37
3,N#Cc1cccc2c1/C(=N\O)C(c1c[nH]c3cccc(C#N)c13)=N2,4.51
4,O/N=C1/C(c2c[nH]c3ccc(OCc4ccccc4)cc23)=Nc2ccc(OCc3ccccc3)cc21,4.92
5,Cc1ccc(CO/N=C2/C(c3c[nH]c4ccccc34)=Nc3ccccc32)cc1,4.59
6,COC(=O)c1ccc2c(c1)/C(=N\O)C(c1c[nH]c3ccc(C(=O)OC)cc13)=N2,4.83
7,FC(F)(F)c1ccc(CO/N=C2/C(c3c[nH]c4ccc(Br)cc34)=Nc3ccc(Br)cc32)cc1,4.91
8,c1ccc(CO/N=C2/C(c3c[nH]c4ccccc34)=Nc3ccccc32)cc1,4.67

# Tested on: A549
# Experiment: Cytotoxicity against human A549 cells after 2 days by MTT assay
# Assay type: functional, cell-based
# Conditions: A549, 48 h
# Outline: as §1
row,SMILES,pIC50
1,Cc1cccc2c1N=C(c1c[nH]c3c(C)cccc13)/C2=N/OCc1cccc(F)c1,4.63
2,Cc1cccc2c1/C(=N\O)C(c1c[nH]c3cccc(C)c13)=N2,4.35
3,N#Cc1cccc2c1/C(=N\O)C(c1c[nH]c3cccc(C#N)c13)=N2,4.47
4,O/N=C1/C(c2c[nH]c3ccc(OCc4ccccc4)cc23)=Nc2ccc(OCc3ccccc3)cc21,4.71
5,Cc1ccc(CO/N=C2/C(c3c[nH]c4ccccc34)=Nc3ccccc32)cc1,4.65
6,COC(=O)c1ccc2c(c1)/C(=N\O)C(c1c[nH]c3ccc(C(=O)OC)cc13)=N2,4.69
7,FC(F)(F)c1ccc(CO/N=C2/C(c3c[nH]c4ccc(Br)cc34)=Nc3ccc(Br)cc32)cc1,5.07
8,c1ccc(CO/N=C2/C(c3c[nH]c4ccccc34)=Nc3ccccc32)cc1,4.71

# Tested on: MGC-803
# Experiment: Cytotoxicity against human MGC803 cells after 2 days by MTT assay
# Assay type: functional, cell-based
# Conditions: MGC-803, 48 h
# Outline: as §1
row,SMILES,pIC50
1,Cc1cccc2c1N=C(c1c[nH]c3c(C)cccc13)/C2=N/OCc1cccc(F)c1,4.50
2,Cc1cccc2c1/C(=N\O)C(c1c[nH]c3cccc(C)c13)=N2,4.60
3,N#Cc1cccc2c1/C(=N\O)C(c1c[nH]c3cccc(C#N)c13)=N2,4.45
4,O/N=C1/C(c2c[nH]c3ccc(OCc4ccccc4)cc23)=Nc2ccc(OCc3ccccc3)cc21,4.84
5,Cc1ccc(CO/N=C2/C(c3c[nH]c4ccccc34)=Nc3ccccc32)cc1,4.64
6,COC(=O)c1ccc2c(c1)/C(=N\O)C(c1c[nH]c3ccc(C(=O)OC)cc13)=N2,4.65
7,FC(F)(F)c1ccc(CO/N=C2/C(c3c[nH]c4ccc(Br)cc34)=Nc3ccc(Br)cc32)cc1,4.96
8,c1ccc(CO/N=C2/C(c3c[nH]c4ccccc34)=Nc3ccccc32)cc1,4.81
